This note sets out measurements from ChEMBL document CHEMBL1152271, “Interrogating the bioactive pharmacophore of the latrunculin chemotype by investigating the metabolites of two taxonomically unrelated sponges” (J Med Chem, 2008).

As a reminder, the IC50 is the concentration at which inhibition is half-maximal. Lower therefore signals greater potency.

Calls of active or inactive are those of the source. No cut-off for these calls is given here.

The test system of test [1] is MDA-MB-435. The test can be described thus: Ratio of IC50 for human MDA-MB-435 cells to IC50 for human HCT116 cells. The format is functional.
The test system of another test is HCT-116. The test can be described thus: Cytotoxicity against human HCT116 cells after 3 days by trypan blue assay. The format is functional, cell-based. As to conditions: HCT-116, 72 h.
Test [2] deals with MDA-MB-435. Put plainly: Cytotoxicity against human MDA-MB-435 cells 48 hrs by SRB assay. As to conditions: MDA-MB-435, 48 h. The test is classed as functional, cell-based. Background: The SRB assay estimates cell density from bound dye.
In test [3] the test system is MC-38. The test can be described thus: Cytotoxicity against mouse Colon 38 cells at 4.0 uM by disk diffusion soft agar colony formation assay. The format is functional. The settings on record: read-out: IZ. Summed up: (§1)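 Disk diffusion soft-agar colony formation assay with murine colon 38 cells. The compound is adsorbed onto a disk at a concentration similar to the other compounds tested. The read-out is the zone of inhibition (Z), recorded in mm.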
For orientation: A growth-free zone around the sample is the usual read-out of agar diffusion tests.

Test [4] has as its system A10. The test can be described thus: Disruption of microfilament in rat A10 cells at 5 uM after 18 hrs using DAPI staining by fluorescence microscopy.
Test [5] concerns A10. Put plainly: Disruption of microfilament in rat A10 cells at 9 uM after 18 hrs using DAPI staining by fluorescence microscopy. The format is functional, cell-based.
Test [6] concerns MC-38. The test can be described thus: Cytotoxicity against mouse Colon 38 cells at 5.1 uM by disk diffusion soft agar colony formation assay. The format is functional. As to conditions: read-out: IZ. Summed up: (§2)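 Soft agar disk diffusion colony formation assay with murine colon 38 cells, run alongside murine L1210 and CFU-GM. Compound adsorbed onto a disk at similar loadings across compounds. Read-out is the zone of inhibition (Z) in mm. Full method described previously.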

Test [7] has as its system MC-38. The test can be described thus: Cytotoxicity against mouse Colon 38 cells at 3.5 uM by disk diffusion soft agar colony formation assay. The format is functional. As to conditions: read-out: IZ. In short, it runs like this:
as §1

Test [8] deals with MC-38. The test can be described thus: Cytotoxicity against mouse Colon 38 cells at 1.1 uM by disk diffusion soft agar colony formation assay. The format is functional. As to conditions: read-out: IZ. In short, it runs like this:
as §1

The subject of test [9] is MC-38. Put plainly: Cytotoxicity against mouse Colon 38 cells at 1.9 uM by disk diffusion soft agar colony formation assay. As to conditions: read-out: IZ. The format is functional. Summed up: as §2

`C/C1=C/C(=O)O[C@@H]2C[C@@H](CC[C@H](C)/C=C\[C@@H]3OC(C)(C)O[C@H]3CC1)O[C@@](O)([C@@H]1CSC(=O)N1)C2`: the “Ratio IC50” value in the test on MDA-MB-435 [1] worked out at 1.5. Besides, the concentration for half-maximal inhibition (IC50) in the test with HCT-116 came to 5.1 µM; in the test with MDA-MB-435 [2] it was 7.9 µM. Moreover, the zone of inhibition at 4 µM with MC-38 [3] was 21 mm. Further, the result with A10 [4] was Active.

As for `C/C1=C/C(=O)O[C@@H]2C[C@@H](CC[C@H](C)C(=O)/C=C/C(O)CC1)O[C@@](O)([C@@H]1CSC(=O)N1)C2` (some centres undefined), in the test on MDA-MB-435 [1], the “Ratio IC50” value is given as under 0.6. Moreover, the IC50 is over 53 µM in the test on HCT-116 and 30.5 µM with MDA-MB-435 [2]. The result in the test on A10 [5] was inactive.

Turning to `C/C1=C/C(=O)O[C@@H]2C[C@@H](CC[C@H](C)/C=C\CC1)O[C@@](O)([C@@H]1CSC(=O)N1)C2` [LATRUNCULIN B], the “Ratio IC50” value in the test with MDA-MB-435 [1] stood at 0.7. The values for the IC50 in the test on HCT-116 and in the test with MDA-MB-435 [2] were 7.1 µM and 4.8 µM, respectively. For the same molecule, in the test on A10 [4], the result was Active. The zone of inhibition at 5.1 µM in the test on MC-38 [6] was 13 mm.

`C/C1=C/C(=O)O[C@@H]2C[C@@H](CC[C@H](C)/C=C\[C@H](O)[C@H](O)CC1)O[C@@](O)([C@@H]1CSC(=O)N1)C2` [LATRUNCULOL C]: in the test on MDA-MB-435 [1], the “Ratio IC50” value was under 0.2. The IC50 with HCT-116 is over 53 µM; in the test on MDA-MB-435 [2], 11.9 µM. In addition, the result with A10 [4] was Active.

Turning to `C/C1=C/C(=O)O[C@@H]2C[C@@H](CC[C@H](C)/C=C\[C@H](O)[C@@H](O)CC1)O[C@@](O)([C@H]1CSC(=O)N1)C2` [18-EPI-LATRUNCULOL A], the “Ratio IC50” value with MDA-MB-435 [1] is over 9.1. Also, the IC50 was 5.5 µM with HCT-116 and over 50 µM with MDA-MB-435 [2]. Moreover, the outcome with A10 [4] was inactive. The zone of inhibition at 3.5 µM in the test with MC-38 [7] came to 17 mm.

On to `C/C1=C/C(=O)O[C@@H]2C[C@@H](CC[C@H](C)/C=C\CC1)O[C@@](O)([C@H]1CSC(=O)N1)C2` [16-EPI-LATRUNCULIN B], for which, in the test with MDA-MB-435 [1], the “Ratio IC50” value was found to be 0.5. The concentration for half-maximal inhibition (IC50) with HCT-116 was found to be 38 µM; in the test on MDA-MB-435 [2], 17 µM. For the same molecule, the result with A10 [4] was Active.

On to `C/C1=C/C(=O)O[C@@H]2C[C@@H](CC[C@H](C)/C=C\[C@H](O)[C@@H](O)CC1)O[C@@](O)([C@@H]1CSC(=O)N1)C2` [LATRUNCULOL A], for which, in the test with MDA-MB-435 [1], the “Ratio IC50” value was determined as 4.4. Besides, the zone of inhibition at 1.1 µM in the test with MC-38 [8] was found to be 23.5 mm. The values for the IC50 with HCT-116 and in the test with MDA-MB-435 [2] were 0.48 µM and 2.1 µM, respectively. For the same molecule, the result in the test with A10 [4] was Active.

Take `C/C1=C/C(=O)O[C@@H](CC(O)[C@@H]2CSC(=O)N2)C[C@H](O)CC[C@H](C)/C=C\CC1` (some centres undefined) [LATRUNCULIN C]: in the test with MDA-MB-435 [1], the “Ratio IC50” value is on record as under 0.3. Moreover, the IC50 in the test with HCT-116 is over 100 µM; with MDA-MB-435 [2] it was 34.3 µM. For the same molecule, in the test with A10 [4], the result was inactive.

Regarding `C/C(=C/C(=O)O)CC/C=C\[C@@H](C)CC[C@@H]1CC=CC(=O)O1` [LATRUNCULEIC ACID], the “Ratio IC50” value in the test on MDA-MB-435 [1] is on record as 0.5. Besides, the values for the IC50 in the test with HCT-116 and in the test with MDA-MB-435 [2] were 48 µM and 26.1 µM, respectively. Moreover, the result with A10 [4] was inactive.

With `CO[C@]1([C@@H]2CSC(=O)N2)C[C@H]2C[C@@H](CC[C@H](C)/C=C\CC/C(C)=C\C(=O)O2)O1` [15-METHOXYLATRUNCULIN B], the “Ratio IC50” value in the test on MDA-MB-435 [1] is recorded as 0.6. The IC50 with HCT-116 is 49 µM; in the test with MDA-MB-435 [2], 29.7 µM. The outcome with A10 [4] was inactive.

Take `C/C1=C/C(=O)O[C@@H]2C[C@@H](CC[C@H](C)/C=C\CC(=O)CC1)O[C@@](O)([C@@H]1CSC(=O)N1)C2` [LATRUNCULONE B]: in the test with MDA-MB-435 [1], the “Ratio IC50” value came out at 1.1. Further, the zone of inhibition at 1.1 µM with MC-38 [8] worked out at 19.5 mm. Further, the results for the IC50 in the test on HCT-116 and in the test with MDA-MB-435 [2] were 0.92 µM and 1 µM, respectively. Moreover, in the test with A10 [4], the outcome was Active.

In the case of `C/C1=C/C(=O)O[C@@H]2C[C@@H](CC[C@H](C)/C=C\C=C\CC1)O[C@@](O)([C@@H]1CSC(=O)N1)C2` [LATRUNCULIN A], the “Ratio IC50” value in the test on MDA-MB-435 [1] is reported as 2.5. Further, the concentration for half-maximal inhibition (IC50) in the test with HCT-116 came to 1.1 µM; in the test with MDA-MB-435 [2] it was 2.8 µM. Besides, the zone of inhibition at 1.9 µM in the test on MC-38 [9] was found to be 9 mm. In addition, in the test with A10 [4], the outcome was Active.

Consider `CO[C@H]1/C=C\[C@@H](C)CC[C@@H]2C[C@H](C[C@](O)([C@@H]3CSC(=O)N3)O2)OC(=O)/C=C(/C)CC[C@@H]1O` [LATRUNCULOL B], for which the “Ratio IC50” value with MDA-MB-435 [1] is listed as 1.9. Besides, the zone of inhibition at 1.1 µM in the test on MC-38 [8] stood at 19.5 mm. Also, the 50% inhibitory concentration (IC50) with HCT-116 amounted to 2.1 µM; with MDA-MB-435 [2], 4 µM. Further, in the test on A10 [4], the result was Active.
